≈ marks a conversion by molar mass, not a printed value.
Columns and labels:
Escherichia coli = test: Antibacterial activity against Escherichia coli; type: functional
In short: (§1)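 Broth microdilution MIC following CLSI guidelines, in cation-adjusted Mueller-Hinton broth, incubated at 35°C. Recent clinical isolates and reference strains, with identity confirmed by automated and standard microbiological methods. Results reported as MIC range, MIC50 and MIC90.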

Staphylococcus aureus [1] = test: Antibacterial activity against oxacillin and levofloxacin-resistant Staphylococcus aureus; type: functional
In short: (§2)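 Broth microdilution MIC per CLSI guidelines, incubated at 35°C. Cation-adjusted Mueller-Hinton broth for nonfastidious organisms and staphylococci. Streptococci tested in the same broth with 3% lysed horse blood. Anaerobes tested in supplemented Brucella broth inside an anaerobe chamber (5% CO2, 5% H2, 90% N2), read after 48 h. Strains were mainly recent clinical isolates with confirmed identity.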

[2] = system: Staphylococcus haemolyticus; test: Antibacterial activity against Staphylococcus haemolyticus; type: functional
In short: (§3)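 Broth microdilution MIC following CLSI guidelines, in cation-adjusted Mueller-Hinton broth containing 3% lysed horse blood, incubated at 35°C. Clinical isolates with identity confirmed. Reported as MIC range, MIC50 and MIC90.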

Salmonella enteritidis = test: Antibacterial activity against Salmonella enterica serovar Enteritidis; type: functional, Salmonella enterica subsp. enterica serovar Enteritidis; in short: as §1
Enterococcus faecium [3] = test: Antibacterial activity against VanB-resistant Enterococcus faecium; type: functional; in short: as §2
Staphylococcus aureus [4] = test: Antibacterial activity against oxacillin-resistant Staphylococcus aureus; type: functional; in short: as §2
Shigella flexneri = test: Antibacterial activity against Shigella flexneri; type: functional; in short: as §1
Enterococcus faecalis [5] = test: Antibacterial activity against VanA-resistant Enterococcus faecalis; type: functional; in short: as §2
Clostridium perfringens = test: Antibacterial activity against Clostridium perfringens; type: functional; in short: as §2
Citrobacter koseri = test: Antibacterial activity against Citrobacter diversus; type: functional; in short: as §1
Citrobacter freundii = test: Antibacterial activity against Citrobacter freundii; type: functional; in short: as §1
Haemophilus influenzae = test: Antibacterial activity against beta-lactamase negative Haemophilus influenzae; type: functional
In short: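 Broth microdilution MIC following CLSI guidelines, in Haemophilus test medium at 35°C.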

Acinetobacter sp. = test: Antibacterial activity against Acinetobacter sp.; type: functional; in short: as §1
Prevotella sp. = test: Antibacterial activity against Prevotella sp.; type: functional
In short: (§4)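 Anaerobic broth microdilution MIC following CLSI guidelines, in supplemented Brucella broth. Run in an anaerobe chamber under 5% CO2, 5% H2 and 90% N2 at 35°C, and read after 48 h. Reported as MIC range, MIC50 and MIC90.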

Burkholderia cepacia = test: Antibacterial activity against Burkholderia cepacia; type: functional; in short: as §1
Streptococcus pneumoniae [6] = test: Antibacterial activity against levofloxacin-resistant Streptococcus pneumoniae; type: functional; in short: as §2
Enterococcus gallinarum = test: Antibacterial activity against Enterococcus gallinarum; type: functional
Enterococcus faecalis [7] = test: Antibacterial activity against Enterococcus faecalis; type: functional; in short: as §2
Shigella dysenteriae = test: Antibacterial activity against Shigella dysenteriae; type: functional
Fusobacterium nucleatum = test: Antibacterial activity against Fusobacterium nucleatum; type: functional; in short: as §4
Fusobacterium sp. = test: Antibacterial activity against Fusobacterium sp.; type: functional; in short: as §4
Moraxella catarrhalis = test: Antibacterial activity against beta-lactamase positive Moraxella catarrhalis; type: functional
Alloiococcus otitis = test: Antibacterial activity against Alloiococcus otitidis; type: functional
In short: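 MIC by broth microdilution following CLSI guidelines, in cation-adjusted Mueller-Hinton broth with 3% lysed horse blood. Incubated at 35°C and read after 48 h. Reported as MIC range, MIC50 and MIC90.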

Klebsiella pneumoniae = test: Antibacterial activity against Klebsiella pneumoniae; type: functional; in short: as §1
Klebsiella aerogenes = test: Antibacterial activity against Enterobacter aerogenes; type: functional; in short: as §1
Streptococcus sanguinis = test: Antibacterial activity against Streptococcus sanguis; type: functional
In short: (§5)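 Broth microdilution MIC following CLSI guidelines, in cation-adjusted Mueller-Hinton broth with 3% lysed horse blood. Plates incubated at 35°C. Clinical isolates and reference strains, with identity confirmed by standard microbiological methods.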

Streptococcus pneumoniae [8] = test: Antibacterial activity against penicillin-intermediate resistant Streptococcus pneumoniae; type: functional; in short: as §2
Proteus vulgaris = test: Antibacterial activity against Proteus vulgaris; type: functional; in short: as §1
Staphylococcus aureus [9] = test: Antibacterial activity against vancomycin-intermediate Staphylococcus aureus; type: functional; in short: as §2
[10] = system: Staphylococcus epidermidis; test: Antibacterial activity against oxacillin-susceptible Staphylococcus epidermidis; type: functional
In short: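 MIC by CLSI broth microdilution for nonfastidious organisms, in cation-adjusted Mueller-Hinton broth incubated at 35°C.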

[11] = system: Prevotella melaninogenica; test: Antibacterial activity against Prevotella melaninogenica; type: functional; in short: as §4
Klebsiella oxytoca = test: Antibacterial activity against Klebsiella oxytoca; type: functional; in short: as §1
[12] = system: Enterococcus casseliflavus; test: Antibacterial activity against Enterococcus casseliflavus; type: functional
Streptococcus agalactiae = test: Antibacterial activity against Streptococcus agalactiae; type: functional; in short: as §3
Streptococcus viridans = test: Antibacterial activity against Streptococcus viridans; type: functional; in short: as §5
Corynebacterium jeikeium = test: Antibacterial activity against Corynebacterium jeikeium; type: functional; in short: as §3
Bacteroides fragilis = test: Antibacterial activity against Bacteroides fragilis; type: functional; in short: as §4
Listeria monocytogenes = test: Antibacterial activity against Listeria monocytogenes; type: functional; in short: as §3
[13] = system: Peptoniphilus asaccharolyticus; test: Antibacterial activity against Peptostreptococcus asaccharolyticus; type: functional; in short: as §4
Streptococcus pneumoniae [14] = test: Antibacterial activity against penicillin-resistant Streptococcus pneumoniae; type: functional; in short: as §2
Staphylococcus warneri = test: Antibacterial activity against Staphylococcus warneri; type: functional; in short: as §1
[15] = system: Staphylococcus saprophyticus; test: Antibacterial activity against Staphylococcus saprophyticus; type: functional; in short: as §1
Anaerococcus prevotii = test: Antibacterial activity against Peptostreptococcus prevotii; type: functional; in short: as §4
Clostridioides difficile = test: Antibacterial activity against Clostridium difficile; type: functional; in short: as §4
Streptococcus pneumoniae [16] = test: Antibacterial activity against penicillin-susceptible Streptococcus pneumoniae; type: functional; in short: as §2
Actinomyces sp. = test: Antibacterial activity against Actinomyces sp.; type: functional
Enterococcus faecium [17] = test: Antibacterial activity against VanA-resistant Enterococcus faecium; type: functional; in short: as §2
[18] = system: Stenotrophomonas maltophilia; test: Antibacterial activity against Stenotrophomonas maltophilia; type: functional; in short: as §1
Streptococcus pyogenes = test: Antibacterial activity against Streptococcus pyogenes; type: functional; in short: as §5

SMILES: Cc1c(N2CC[C@@H]([C@H](C)N)C2)c(F)cc2c(=O)[nH]c(=O)n(C3CC3)c12
- MIC50 (Escherichia coli): 2 µg/mL (≈ 5.77 µM)
- MIC90 (Escherichia coli): 8 µg/mL (≈ 23.1 µM)
- MIC50 (Staphylococcus aureus [1]): 1 µg/mL (≈ 2.89 µM)
- MIC90 (Staphylococcus aureus [1]): 4 µg/mL (≈ 11.5 µM)
- MIC50 [2]: 0.25 µg/mL (≈ 0.722 µM)
- MIC90 [2]: 1 µg/mL (≈ 2.89 µM)
- MIC50 (Salmonella enteritidis): 2 µg/mL (≈ 5.77 µM)
- MIC90 (Salmonella enteritidis): 4 µg/mL (≈ 11.5 µM)
- MIC (Enterococcus faecium [3]): 1 µg/mL (≈ 2.89 µM)
- MIC50 (Staphylococcus aureus [4]): 0.25 µg/mL (≈ 0.722 µM)
- MIC90 (Staphylococcus aureus [4]): 0.5 µg/mL (≈ 1.44 µM)
- MIC50 (Shigella flexneri): 2 µg/mL (≈ 5.77 µM)
- MIC90 (Shigella flexneri): 4 µg/mL (≈ 11.5 µM)
- MIC (Enterococcus faecalis [5]): 0.25 µg/mL (≈ 0.722 µM)
- MIC50 (Clostridium perfringens): 2 µg/mL (≈ 5.77 µM)
- MIC90 (Clostridium perfringens): 8 µg/mL (≈ 23.1 µM)
- MIC50 (Citrobacter koseri): 2 µg/mL (≈ 5.77 µM)
- MIC90 (Citrobacter koseri): 8 µg/mL (≈ 23.1 µM)
- MIC50 (Citrobacter freundii): 8 µg/mL (≈ 23.1 µM)
- MIC90 (Citrobacter freundii): > 64 µg/mL
- MIC50 (Haemophilus influenzae): 0.25 µg/mL (≈ 0.722 µM)
- MIC90 (Haemophilus influenzae): 0.5 µg/mL (≈ 1.44 µM)
- MIC50 (Acinetobacter sp.): 4 µg/mL (≈ 11.5 µM)
- MIC90 (Acinetobacter sp.): 64 µg/mL (≈ 185 µM)
- MIC50 (Prevotella sp.): 0.5 µg/mL (≈ 1.44 µM)
- MIC90 (Prevotella sp.): 2 µg/mL (≈ 5.77 µM)
- MIC50 (Burkholderia cepacia): 32 µg/mL (≈ 92.4 µM)
- MIC90 (Burkholderia cepacia): > 64 µg/mL
- MIC50 (Streptococcus pneumoniae [6]): 0.06 µg/mL (≈ 0.173 µM)
- MIC90 (Streptococcus pneumoniae [6]): 0.06 µg/mL (≈ 0.173 µM)
- MIC50 (Enterococcus gallinarum): 0.25 µg/mL (≈ 0.722 µM)
- MIC90 (Enterococcus gallinarum): 0.5 µg/mL (≈ 1.44 µM)
- MIC50 (Enterococcus faecalis [7]): 0.25 µg/mL (≈ 0.722 µM)
- MIC90 (Enterococcus faecalis [7]): 0.5 µg/mL (≈ 1.44 µM)
- MIC50 (Shigella dysenteriae): 2 µg/mL (≈ 5.77 µM)
- MIC90 (Shigella dysenteriae): 4 µg/mL (≈ 11.5 µM)
- MIC (Fusobacterium nucleatum): 0.125 µg/mL (≈ 0.361 µM)
- MIC (Fusobacterium sp.): 0.125 µg/mL (≈ 0.361 µM)
- MIC50 (Moraxella catarrhalis): 0.5 µg/mL (≈ 1.44 µM)
- MIC90 (Moraxella catarrhalis): 0.5 µg/mL (≈ 1.44 µM)
- MIC50 (Alloiococcus otitis): 0.008 µg/mL (≈ 0.0231 µM)
- MIC90 (Alloiococcus otitis): 0.008 µg/mL (≈ 0.0231 µM)
- MIC50 (Klebsiella pneumoniae): 4 µg/mL (≈ 11.5 µM)
- MIC90 (Klebsiella pneumoniae): 16 µg/mL (≈ 46.2 µM)
- MIC50 (Klebsiella aerogenes): 8 µg/mL (≈ 23.1 µM)
- MIC90 (Klebsiella aerogenes): 64 µg/mL (≈ 185 µM)
- MIC50 (Streptococcus sanguinis): 0.03 µg/mL (≈ 0.0866 µM)
- MIC90 (Streptococcus sanguinis): 0.06 µg/mL (≈ 0.173 µM)
- MIC50 (Streptococcus pneumoniae [8]): 0.06 µg/mL (≈ 0.173 µM)
- MIC90 (Streptococcus pneumoniae [8]): 0.125 µg/mL (≈ 0.361 µM)
- MIC (Proteus vulgaris): 2 µg/mL (≈ 5.77 µM)
- MIC (Staphylococcus aureus [9]): 0.25 µg/mL (≈ 0.722 µM)
- MIC [10]: 0.125 µg/mL (≈ 0.361 µM)
- MIC50 [11]: 0.5 µg/mL (≈ 1.44 µM)
- MIC90 [11]: 2 µg/mL (≈ 5.77 µM)
- MIC50 (Klebsiella oxytoca): 2 µg/mL (≈ 5.77 µM)
- MIC90 (Klebsiella oxytoca): 16 µg/mL (≈ 46.2 µM)
- MIC50 [12]: 0.25 µg/mL (≈ 0.722 µM)
- MIC90 [12]: 0.25 µg/mL (≈ 0.722 µM)
- MIC50 (Streptococcus agalactiae): 0.015 µg/mL (≈ 0.0433 µM)
- MIC90 (Streptococcus agalactiae): 0.03 µg/mL (≈ 0.0866 µM)
- MIC50 (Streptococcus viridans): 0.03 µg/mL (≈ 0.0866 µM)
- MIC90 (Streptococcus viridans): 0.06 µg/mL (≈ 0.173 µM)
- MIC50 (Corynebacterium jeikeium): 0.5 µg/mL (≈ 1.44 µM)
- MIC90 (Corynebacterium jeikeium): 1 µg/mL (≈ 2.89 µM)
- MIC50 (Bacteroides fragilis): 8 µg/mL (≈ 23.1 µM)
- MIC90 (Bacteroides fragilis): 16 µg/mL (≈ 46.2 µM)
- MIC50 (Listeria monocytogenes): 0.25 µg/mL (≈ 0.722 µM)
- MIC90 (Listeria monocytogenes): 0.25 µg/mL (≈ 0.722 µM)
- MIC [13]: 0.06 µg/mL (≈ 0.173 µM)
- MIC50 (Streptococcus pneumoniae [14]): 0.03 µg/mL (≈ 0.0866 µM)
- MIC90 (Streptococcus pneumoniae [14]): 0.06 µg/mL (≈ 0.173 µM)
- MIC (Staphylococcus warneri): 0.125 µg/mL (≈ 0.361 µM)
- MIC50 [15]: 0.125 µg/mL (≈ 0.361 µM)
- MIC90 [15]: 0.5 µg/mL (≈ 1.44 µM)
- MIC (Anaerococcus prevotii): 0.06 µg/mL (≈ 0.173 µM)
- MIC50 (Clostridioides difficile): 2 µg/mL (≈ 5.77 µM)
- MIC90 (Clostridioides difficile): 8 µg/mL (≈ 23.1 µM)
- MIC50 (Streptococcus pneumoniae [16]): 0.03 µg/mL (≈ 0.0866 µM)
- MIC90 (Streptococcus pneumoniae [16]): 0.06 µg/mL (≈ 0.173 µM)
- MIC (Actinomyces sp.): 1 µg/mL (≈ 2.89 µM)
- MIC50 (Enterococcus faecium [17]): 1 µg/mL (≈ 2.89 µM)
- MIC90 (Enterococcus faecium [17]): 2 µg/mL (≈ 5.77 µM)
- MIC50 [18]: 32 µg/mL (≈ 92.4 µM)
- MIC90 [18]: 64 µg/mL (≈ 185 µM)
- MIC50 (Streptococcus pyogenes): 0.03 µg/mL (≈ 0.0866 µM)
- MIC90 (Streptococcus pyogenes): 0.03 µg/mL (≈ 0.0866 µM)
